From ChEMBL document CHEMBL4177603 (Bioorg Med Chem Lett, 2017)
pIC50, pKi: −log10 of the molar value. Calls of active or inactive are those of the source. The rule behind the calls is not given here.

Experiments:
[1] = target: T1, Sodium-dependent dopamine transporter (Homo sapiens, UniProt Q01959); assay: Displacement of [3H]BTCP from recombinant human dopamine transporter at 10 uM after 120 mins by scintillation counting method
[2] = Solubility of the compound in aqueous buffer at pH 4.2; type: physicochemical
[3] = Solubility of the compound in aqueous buffer at pH 3.2; type: physicochemical
[4] = target: Sodium channel protein type 10 subunit alpha (Homo sapiens, UniProt Q9Y5Y9); assay: Inhibition of human Nav1.8 expressed in HEK cells by automated patchXpress electrophysiology method; type: cell-based
[5] = target: Sodium channel protein type 8 subunit alpha (Homo sapiens, UniProt Q9UQD0); assay: Inhibition of human Nav1.6 expressed in HEK cells by patch clamp electrophysiology method; type: cell-based
[6] = target: Sodium channel protein type 9 subunit alpha (Rattus norvegicus, UniProt O08562); assay: Inhibition of rat Nav1.7 expressed in HEK cells by patch clamp electrophysiology method; type: cell-based
[7] = Drug recovery in bile duct-cannulated rat bile at 0.3 mg/kg, iv via infusion for 1 hr; type: ADME, organism-based; settings: read-out: Drug recovery
[8] = Clearance in bile duct cannulated rat at 0.3 mg/kg, iv via infusion for 1 hr; type: ADME, organism-based; settings: in vivo
In short: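 Plasma clearance was taken from a study in bile duct cannulated rats.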

[9] = Volume of distribution at steady state in rat at 0.3 mg/kg, iv via infusion for 1 hr; type: ADME, organism-based; settings: in vivo, read-out: Vdss
[10] = Unbound clearance rat plasma at 0.3 mg/kg, iv via infusion for 1 hr; type: ADME, organism-based; settings: in vivo
[11] = Half-life in iv dosed mouse; type: ADME, organism-based; settings: in vivo
[12] = Clearance in iv dosed mouse plasma; type: ADME, organism-based
Cytochrome P450 2D6 = Cytochrome P450 2D6 (Homo sapiens, UniProt P10635); assay: Inhibition of CYP2D6 (unknown origin); type: ADME
[13] = Protein binding in dog plasma assessed as fraction unbound; type: ADME, cell-free, Canis lupus familiaris
[14] = Protein binding in human plasma assessed as fraction unbound; type: ADME, cell-free
[15] = Intrinsic clearance in dog hepatocytes assessed per million cells; type: ADME, cell-based, Canis lupus familiaris, Hepatocyte; settings: read-out: CLH
[16] = Intrinsic clearance in human hepatocytes assessed per million cells; type: ADME, cell-based, Hepatocyte; settings: read-out: CLH
[17] = Intrinsic clearance in dog liver microsomes; type: ADME, Canis lupus familiaris, microsome; settings: read-out: CLH
[18] = target: Sodium channel protein type 8 subunit alpha (Rattus norvegicus, UniProt O88420); assay: Inhibition of rat Nav1.6 expressed in HEK cells by patch clamp electrophysiology method; type: cell-based
[19] = target: Sodium channel protein type 11 subunit alpha (Homo sapiens, UniProt Q9UI33); assay: Inhibition of human Nav1.9 expressed in HEK cells by automated patchXpress electrophysiology method; type: cell-based
[20] = target: Adenosine receptor A1 (Homo sapiens) (UniProt P30542); assay: Agonist activity at recombinant human adenosine A1 receptor expressed in mouse BA/F3 cells assessed as increase in calcium flux at 10 uM by spectrophotometric method relative to control; type: functional, cell-based
[21] = target: Adenosine receptor A2a (Homo sapiens) (UniProt P29274); assay: Agonist activity at recombinant human full-length adenosine A2a receptor expressed in HEK293 cells assessed as effect on impedance at 10 uM by cellular dielectric spectroscopic method relative to control; type: functional, cell-based
[22] = target: Cannabinoid receptor 1 (Homo sapiens) (UniProt P21554); assay: Agonist activity at recombinant human CB1 receptor expressed in CHOK1 cells assessed as increase in cAMP accumulation at 10 uM after 20 mins by HTRF assay relative to control; type: functional, cell-based
[23] = target: D(2) dopamine receptor (Homo sapiens) (UniProt P14416); assay: Agonist activity at recombinant human D2S receptor expressed in HEK293 cells assessed as effect on impedance at 10 uM by cellular dielectric spectroscopic method relative to control; type: cell-based
[24] = target: Substance-P receptor (Homo sapiens) (UniProt P25103); assay: Agonist activity at human NK1 receptor expressed in U373MG cells assessed as increase in calcium flux at 10 uM by fluorimetric method relative to control; type: functional, cell-based
[25] = target: 5-hydroxytryptamine receptor 2A (Homo sapiens) (UniProt P28223); assay: Agonist activity at human 5-HT2A receptor expressed in HEK293 cells assessed as increase in IP1 accumulation at 10 uM measured after 30 mins by HTRF method relative to control; type: functional, cell-based
[26] = target: 5-hydroxytryptamine receptor 4 (Homo sapiens) (UniProt Q13639); assay: Agonist activity at recombinant human 5-HT4E expressed in CHOK1 cells assessed as increase in cAMP accumulation at 10 uM measured after 30 mins by HTRF assay relative to control; type: functional, cell-based
[27] = target: D(2) dopamine receptor (Homo sapiens) (UniProt P14416); assay: Antagonist activity at recombinant human D2S receptor expressed in HEK293 cells assessed as inhibition of dopamine-induced cell impedance at 10 uM by cellular dielectric spectroscopic method relative to control; type: cell-based
[28] = target: Histamine H1 receptor (Homo sapiens) (UniProt P35367); assay: Antagonist activity at human H1 receptor expressed in HEK293 cells assessed as inhibition of histamine-induced calcium flux at 10 uM by fluorimetric method relative to control; type: functional, cell-based
Rattus norvegicus [29] = species: Rattus norvegicus; assay: Displacement of [3H]nitrendipine from L-type calcium channel dihydropyridine (nifedipine) binding site in rat brain 10 uM measured after 90 mins by scintillation counting method
Rattus norvegicus [30] = species: Rattus norvegicus; assay: Displacement of [3H]AMPA from rat brain AMPA receptor at 10 uM after 60 mins by scintillation counting method
Homo sapiens = species: Homo sapiens; assay: Displacement of [125I]alpha-bungarotoxin from human muscle type nAChR at 10 uM after 120 mins by scintillation counting method
[31] = target: 5-hydroxytryptamine receptor 3A (Homo sapiens) (UniProt P46098); assay: Displacement of [3H]BRL 43694 from recombinant human 5-HT3 receptor at 10 uM measured after 120 mins by scintillation counting method
[32] = target: Prostaglandin G/H synthase 2 (Homo sapiens) (UniProt P35354); assay: Inhibition of recombinant human COX2 at 10 uM using arachidonic acid as substrate measured after 5 mins by fluorescence assay
[33] = target: Proto-oncogene tyrosine-protein kinase Src (Homo sapiens) (UniProt P12931); assay: Inhibition of recombinant human SRC at 10 uM using Ulight-Poly GAT[EAY(1:1:1)]n as substrate after 10 mins by LANCE assay
[34] = target: Beta-2 adrenergic receptor (Homo sapiens) (UniProt P07550); assay: Displacement of [3H](-)CGP12177 from recombinant human beta2 receptor at 10 uM after 120 mins by scintillation counting method
[35] = Displacement of [3H]diltiazem from L-type calcium channel diltiazem binding site in rat brain after 120 mins by scintillation counting method
[36] = Inhibition of sodium channel site2 (unknown origin) by radioligand binding assay relative to control; set-up: species or system Homo sapiens
[37] = target: T1, Sodium-dependent dopamine transporter; assay: Displacement of [3H]BTCP from recombinant human dopamine transporter after 120 mins by scintillation counting method
[38] = target: Prostaglandin G/H synthase 2 (Homo sapiens, UniProt P35354); assay: Inhibition of recombinant human COX2 using arachidonic acid as substrate measured after 5 mins by fluorescence assay
Mus musculus = assay: Analgesic activity in mouse assessed as inhibition of formalin-induced pain at 0.28 to 5.4 mg/kg, iv pretreated for 90 mins followed by formalin addition measured up to 40 mins; type: functional, organism-based

T1 sequence (Q01959 whole entry): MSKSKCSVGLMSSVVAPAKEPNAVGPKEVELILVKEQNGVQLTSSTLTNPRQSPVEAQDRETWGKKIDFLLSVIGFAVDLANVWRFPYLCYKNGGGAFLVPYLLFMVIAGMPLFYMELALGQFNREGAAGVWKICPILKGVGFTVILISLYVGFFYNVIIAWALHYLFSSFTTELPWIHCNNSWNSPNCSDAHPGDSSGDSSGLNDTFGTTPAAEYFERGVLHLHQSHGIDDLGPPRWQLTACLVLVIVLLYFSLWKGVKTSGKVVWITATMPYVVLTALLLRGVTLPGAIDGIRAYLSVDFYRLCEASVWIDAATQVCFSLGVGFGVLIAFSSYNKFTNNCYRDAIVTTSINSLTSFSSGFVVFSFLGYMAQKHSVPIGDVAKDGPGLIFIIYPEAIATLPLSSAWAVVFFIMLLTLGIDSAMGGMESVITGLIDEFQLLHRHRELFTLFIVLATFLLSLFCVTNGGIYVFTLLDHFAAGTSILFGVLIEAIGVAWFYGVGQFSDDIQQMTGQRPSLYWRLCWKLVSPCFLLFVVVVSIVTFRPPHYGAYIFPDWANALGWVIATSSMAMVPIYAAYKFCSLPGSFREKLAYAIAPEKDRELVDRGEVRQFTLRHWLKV
Chain of D(2) dopamine receptor (Homo sapiens) (P14416 whole entry): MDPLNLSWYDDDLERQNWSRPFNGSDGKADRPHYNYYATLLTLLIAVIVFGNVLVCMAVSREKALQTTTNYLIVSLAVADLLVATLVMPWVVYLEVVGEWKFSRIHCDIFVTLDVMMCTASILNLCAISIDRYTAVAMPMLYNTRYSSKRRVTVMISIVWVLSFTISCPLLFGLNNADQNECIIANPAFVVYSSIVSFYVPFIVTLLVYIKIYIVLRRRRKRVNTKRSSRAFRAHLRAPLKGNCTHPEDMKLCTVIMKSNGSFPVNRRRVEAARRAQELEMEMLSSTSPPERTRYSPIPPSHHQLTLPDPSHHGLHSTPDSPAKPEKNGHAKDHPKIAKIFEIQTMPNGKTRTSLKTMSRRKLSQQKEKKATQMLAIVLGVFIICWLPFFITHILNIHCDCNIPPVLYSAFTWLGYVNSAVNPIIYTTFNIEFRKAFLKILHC
Chain of Sodium channel protein type 8 subunit alpha (Rattus norvegicus, UniProt O88420) (O88420 whole entry): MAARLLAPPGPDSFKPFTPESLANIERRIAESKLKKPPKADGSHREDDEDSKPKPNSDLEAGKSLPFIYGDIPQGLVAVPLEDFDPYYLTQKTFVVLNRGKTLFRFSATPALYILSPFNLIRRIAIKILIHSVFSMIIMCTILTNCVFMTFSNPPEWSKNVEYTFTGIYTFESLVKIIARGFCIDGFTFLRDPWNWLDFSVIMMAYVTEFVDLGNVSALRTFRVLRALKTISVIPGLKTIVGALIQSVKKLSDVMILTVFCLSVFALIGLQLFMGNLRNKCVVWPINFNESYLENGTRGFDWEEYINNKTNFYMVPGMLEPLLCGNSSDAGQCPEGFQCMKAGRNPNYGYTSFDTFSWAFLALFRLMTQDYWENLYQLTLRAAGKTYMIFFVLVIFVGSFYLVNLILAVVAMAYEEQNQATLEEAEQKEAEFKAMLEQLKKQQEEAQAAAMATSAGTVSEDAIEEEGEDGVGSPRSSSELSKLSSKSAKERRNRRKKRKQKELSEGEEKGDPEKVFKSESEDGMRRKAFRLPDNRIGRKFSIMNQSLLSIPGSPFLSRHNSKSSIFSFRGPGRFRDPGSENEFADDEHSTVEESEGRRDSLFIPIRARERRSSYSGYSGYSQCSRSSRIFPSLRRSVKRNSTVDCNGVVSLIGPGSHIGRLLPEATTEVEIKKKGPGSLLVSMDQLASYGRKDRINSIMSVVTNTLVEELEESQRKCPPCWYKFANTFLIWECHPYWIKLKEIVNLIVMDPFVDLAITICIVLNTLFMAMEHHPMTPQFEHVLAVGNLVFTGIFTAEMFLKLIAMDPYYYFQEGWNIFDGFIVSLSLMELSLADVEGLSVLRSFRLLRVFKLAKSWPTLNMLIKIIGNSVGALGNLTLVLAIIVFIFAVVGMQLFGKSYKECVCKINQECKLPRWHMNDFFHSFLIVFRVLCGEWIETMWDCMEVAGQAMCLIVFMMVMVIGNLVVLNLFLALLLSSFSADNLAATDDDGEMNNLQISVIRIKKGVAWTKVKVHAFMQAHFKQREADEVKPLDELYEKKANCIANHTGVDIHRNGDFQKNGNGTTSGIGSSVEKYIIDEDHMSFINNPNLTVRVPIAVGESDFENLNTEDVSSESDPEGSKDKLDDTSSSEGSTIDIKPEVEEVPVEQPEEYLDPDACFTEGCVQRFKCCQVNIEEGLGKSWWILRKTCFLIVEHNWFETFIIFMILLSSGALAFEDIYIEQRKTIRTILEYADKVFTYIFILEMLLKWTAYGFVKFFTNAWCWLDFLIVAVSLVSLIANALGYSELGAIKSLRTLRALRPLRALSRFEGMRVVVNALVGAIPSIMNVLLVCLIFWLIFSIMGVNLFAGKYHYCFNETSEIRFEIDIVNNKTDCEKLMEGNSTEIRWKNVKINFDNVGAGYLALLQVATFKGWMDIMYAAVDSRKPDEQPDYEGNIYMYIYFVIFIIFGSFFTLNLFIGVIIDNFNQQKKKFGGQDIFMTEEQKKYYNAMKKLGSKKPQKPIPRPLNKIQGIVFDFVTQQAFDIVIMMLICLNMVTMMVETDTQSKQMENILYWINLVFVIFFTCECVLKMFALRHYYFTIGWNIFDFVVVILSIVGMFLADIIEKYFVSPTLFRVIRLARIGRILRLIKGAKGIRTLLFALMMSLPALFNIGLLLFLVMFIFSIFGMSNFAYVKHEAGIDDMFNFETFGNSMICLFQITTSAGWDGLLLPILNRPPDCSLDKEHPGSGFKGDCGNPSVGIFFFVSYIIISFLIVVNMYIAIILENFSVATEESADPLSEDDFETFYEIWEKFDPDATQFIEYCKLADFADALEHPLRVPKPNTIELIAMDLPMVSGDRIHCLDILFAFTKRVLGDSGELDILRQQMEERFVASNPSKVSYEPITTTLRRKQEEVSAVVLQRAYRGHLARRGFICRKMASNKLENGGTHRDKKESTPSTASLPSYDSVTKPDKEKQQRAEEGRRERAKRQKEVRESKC
Chain of Substance-P receptor (Homo sapiens) (P25103 whole entry): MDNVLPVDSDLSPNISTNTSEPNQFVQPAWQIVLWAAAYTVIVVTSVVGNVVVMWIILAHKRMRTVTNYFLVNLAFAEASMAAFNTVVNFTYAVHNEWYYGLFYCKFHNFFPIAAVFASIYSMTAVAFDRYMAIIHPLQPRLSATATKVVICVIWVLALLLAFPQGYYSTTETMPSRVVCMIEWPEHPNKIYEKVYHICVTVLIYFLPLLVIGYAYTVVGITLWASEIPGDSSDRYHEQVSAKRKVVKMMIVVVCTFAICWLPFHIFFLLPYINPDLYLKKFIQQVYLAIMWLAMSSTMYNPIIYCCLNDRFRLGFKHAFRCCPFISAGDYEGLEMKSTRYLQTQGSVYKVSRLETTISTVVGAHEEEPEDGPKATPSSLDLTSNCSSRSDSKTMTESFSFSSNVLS
Chain of Beta-2 adrenergic receptor (Homo sapiens) (P07550 whole entry, looked up): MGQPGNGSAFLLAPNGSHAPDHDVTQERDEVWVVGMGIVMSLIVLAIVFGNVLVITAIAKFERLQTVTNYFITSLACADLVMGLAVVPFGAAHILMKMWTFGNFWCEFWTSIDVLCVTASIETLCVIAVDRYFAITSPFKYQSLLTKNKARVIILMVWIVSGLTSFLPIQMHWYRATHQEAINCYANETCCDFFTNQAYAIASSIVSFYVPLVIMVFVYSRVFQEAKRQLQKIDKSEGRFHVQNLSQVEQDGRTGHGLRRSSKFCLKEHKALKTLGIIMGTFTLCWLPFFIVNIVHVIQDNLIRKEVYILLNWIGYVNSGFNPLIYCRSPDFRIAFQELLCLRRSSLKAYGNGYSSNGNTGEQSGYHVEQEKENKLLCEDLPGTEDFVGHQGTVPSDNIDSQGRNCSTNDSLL
Chain of Adenosine receptor A2a (Homo sapiens) (P29274 whole entry): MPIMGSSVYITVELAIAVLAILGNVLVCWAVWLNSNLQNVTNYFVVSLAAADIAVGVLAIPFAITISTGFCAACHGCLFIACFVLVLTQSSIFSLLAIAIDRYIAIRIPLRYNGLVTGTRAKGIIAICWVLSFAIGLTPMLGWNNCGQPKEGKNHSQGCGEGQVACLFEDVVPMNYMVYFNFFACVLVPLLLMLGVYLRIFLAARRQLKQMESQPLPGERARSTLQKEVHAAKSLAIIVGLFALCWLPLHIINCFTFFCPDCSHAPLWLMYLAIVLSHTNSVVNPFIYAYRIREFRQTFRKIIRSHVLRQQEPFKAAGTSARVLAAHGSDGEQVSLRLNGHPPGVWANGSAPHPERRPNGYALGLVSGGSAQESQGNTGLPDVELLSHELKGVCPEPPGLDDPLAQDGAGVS
Chain of 5-hydroxytryptamine receptor 2A (Homo sapiens) (P28223 whole entry): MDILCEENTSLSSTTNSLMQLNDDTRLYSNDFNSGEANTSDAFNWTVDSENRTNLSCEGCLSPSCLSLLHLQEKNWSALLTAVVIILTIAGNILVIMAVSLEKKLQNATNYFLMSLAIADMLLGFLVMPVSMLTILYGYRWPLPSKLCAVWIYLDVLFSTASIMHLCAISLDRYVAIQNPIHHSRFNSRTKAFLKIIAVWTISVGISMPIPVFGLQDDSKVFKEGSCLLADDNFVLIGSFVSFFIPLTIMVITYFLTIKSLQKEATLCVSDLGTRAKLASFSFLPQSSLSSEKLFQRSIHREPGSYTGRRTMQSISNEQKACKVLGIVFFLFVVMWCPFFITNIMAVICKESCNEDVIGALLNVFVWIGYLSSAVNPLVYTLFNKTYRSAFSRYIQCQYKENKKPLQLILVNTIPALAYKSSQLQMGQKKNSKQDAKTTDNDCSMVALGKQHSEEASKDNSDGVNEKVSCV

SMILES: N#Cc1cc(S(=O)(=O)Nc2ncns2)ccc1Oc1ccc(-c2cccc(C(F)(F)F)c2)cc1-c1ccnc(CNCCC2CCNCC2)c1
- inhibition [1]: 84%
- solubility [2]: > 1170 µg/mL
- solubility [3]: > 906 µg/mL
- pIC50 [4]: 4.59 to 5.00
- pIC50 [5]: 8.24 to 8.26
- pIC50 [6]: 7.12
- dose excreted at 1 h [7]: 74%
- clearance [8]: 59.8 mL/min/kg
- Vd [9]: 0.59 L/kg
- CL free [10]: 30218 mL/min/kg
- half-life [11]: 39.6 min
- clearance [12]: 36.5 mL/min/kg
- pIC50 (Cytochrome P450 2D6): 5.05
- fraction unbound [13]: 0.00374
- fraction unbound [14]: 0.00497
- hepatocyte CLint [15]: < 6 µL/min/1e6 cells
- hepatocyte CLint [16]: 6.5 µL/min/1e6 cells
- microsomal CLint [17]: < 18.1 µL/min/mg
- pIC50 [18]: 8.30
- pIC50 [19]: < 5.00
- Activity [20]: 107%
- Activity [21]: -2%
- Activity [22]: -7%
- Activity [23]: -2%
- Activity [24]: 0%
- Activity [25]: -1%
- Activity [26]: 0%
- inhibition [27]: 31%
- inhibition [28]: -5%
- inhibition (Rattus norvegicus [29]): 31%
- inhibition (Rattus norvegicus [30]): -1%
- inhibition (Homo sapiens): 21%
- inhibition [31]: 27%
- inhibition [32]: 85%
- inhibition [33]: 9%
- inhibition [34]: 4%
- pIC50 [35]: 5.28
- pKi [35]: 5.39
- pIC50 [36]: 7.32
- pKi [36]: 7.37
- pIC50 [37]: 5.40
- pKi [37]: 5.67
- pIC50 [38]: 5.44
- inhibition (Mus musculus): inactive
